Measured values: ChEMBL document CHEMBL1153348, “Semi-synthetic analogs of pinitol as potential inhibitors of TNF-alpha cytokine expression in human neutrophils” (2009)
The source made the active and inactive calls. No cut-off for these calls is given here.

Tested on: not listed separately
Assay: Antiinflammatory activity in human neutrophils assessed as inhibition of LPS-induced intracellular TNFalpha expression at 1 ug/mL after 3 hrs by flow cytometry
Format: functional, Neutrophil
Set-up: scale not given: the % may be the effect or the level left
Method in brief: (§1)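 Neutrophils were isolated from human blood: spun at 250g for 20 min, and the platelet-rich layer was discarded. The lower layer was spun at 1800g, and the buffy coat was layered on histopaque and spun at 700g. RBCs were lysed and the cells washed with PBS. Cells were given LPS plus compound for 3 h in a CO2 incubator, permeabilised, stained 30 min in the dark with conjugated anti-TNF-α mAb, and read by flow cytometry.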

| SMILES | Activity [%] |
| --- | --- |
| CCCC(=O)O[C@H]1[C@H](OC(=O)CCC)[C@H](OC(=O)CCC)[C@@H](OC)[C@H](OC(=O)CCC)[C@H]1OC(=O)CCC | 52.47 |
| CCO[C@H]1[C@H](OC)[C@H]2OC(C)(C)O[C@H]2[C@@H]2OC(C)(C)O[C@H]12 | 38.4 |
| CCCC(=O)O[C@@H]1[C@@H](O)[C@@H](O)[C@H](O)[C@H](O)[C@H]1OC | 8.36 |
| C=CCO[C@H]1[C@H](OC)[C@H]2OC(C)(C)O[C@H]2[C@@H]2OC(C)(C)O[C@H]12 | 34.98 |
| CO[C@H]1[C@H](OC)[C@H]2OC(C)(C)O[C@H]2[C@@H]2OC(C)(C)O[C@H]12 | 33.33 |
| CO[C@H]1C(=O)[C@H]2OC(C)(C)O[C@H]2[C@@H]2OC(C)(C)O[C@@H]21 | 50.57 |
| CCC(=O)O[C@H]1[C@H](OC(=O)CC)[C@H](OC(=O)CC)[C@@H](OC)[C@H](OC(=O)CC)[C@H]1OC(=O)CC | 30.79 |
| CO[C@H]1[C@H](O)[C@@H](O)[C@@H](O)[C@H](O)[C@@H]1O [METHYLINOSITOL] | 30.03 |
| CCC(=O)O[C@@H]1[C@@H](O)[C@@H](O)[C@H](O)[C@H](O)[C@H]1OC | 20.91 |
| CO[C@@H]1[C@@H](OC(C)=O)[C@@H](OC(C)=O)[C@H](O)[C@H](OC(C)=O)[C@H]1OC(C)=O | 33.46 |
| CO[C@H]1[C@H](Cl)[C@H]2OC(C)(C)O[C@H]2[C@@H]2OC(C)(C)O[C@@H]21 | 37.64 |
| C=CCO[C@@H]1[C@@H](O)[C@@H](O)[C@H](O)[C@H](O)[C@H]1OC | 29.65 |
| CO[C@@H]1[C@@H](O)[C@@H](O)[C@H](O)[C@H](O)[C@H]1OC(C)=O | 2.28 |
| CO[C@H]1[C@H](O)[C@H]2OC(C)(C)O[C@H]2[C@@H]2OC(C)(C)O[C@@H]21 | 13.09 |
| CO[C@@H]1[C@@H](O)[C@@H](O)[C@H](O)[C@H](O)[C@H]1OC(=O)C(C)C | 17.85 |
| CO[C@H]1[C@H](OC(C)=O)[C@H]2OC(C)(C)O[C@H]2[C@@H]2OC(C)(C)O[C@H]12 | 42.58 |
| CO[C@@H]1[C@@H](OC(=O)c2ccccc2)[C@@H](OC(=O)c2ccccc2)[C@H](OC(=O)c2ccccc2)[C@H](OC(=O)c2ccccc2)[C@H]1OC(=O)c1ccccc1 | 51.71 |
| CO[C@@H]1[C@@H](O)[C@@H](O)[C@H](O)[C@H](O)[C@H]1OC | 39.16 |
| CCC(=O)O[C@H]1[C@H](OC)[C@H]2OC(C)(C)O[C@H]2[C@@H]2OC(C)(C)O[C@H]12 | 32.14 |
| CO[C@@H]1[C@@H](OC(C)=O)[C@@H](OC(C)=O)[C@H](OC(C)=O)[C@H](OC(C)=O)[C@H]1OC(C)=O | 33.46 |
| CCCC(=O)O[C@H]1[C@H](OC)[C@H]2OC(C)(C)O[C@H]2[C@@H]2OC(C)(C)O[C@H]12 | 39.54 |
| CO[C@H]1[C@H](OC(=O)C(C)C)[C@H]2OC(C)(C)O[C@H]2[C@@H]2OC(C)(C)O[C@H]12 | 20.65 |
| CCO[C@@H]1[C@@H](O)[C@@H](O)[C@H](O)[C@H](O)[C@H]1OC | 36.5 |
| CO[C@H]1[C@H](OC(C)=O)[C@@H](OC(C)=O)[C@@H](OC(C)=O)[C@H](O)[C@@H]1OC(C)=O | 1.14 |

Tested on: not listed separately
Assay: Antiinflammatory activity in human neutrophils assessed as inhibition of LPS-induced intracellular TNFalpha expression at 10 ug/mL after 3 hrs by flow cytometry
Format: functional, Neutrophil
Set-up: scale not given: the % may be the effect or the level left
Method in brief: as §1

| SMILES | Activity [%] |
| --- | --- |
| COc1ccc(C2CNC(=O)C2)cc1OC1CCCC1 (stereo not drawn) [ROLIPRAM] | 52.85 |

Tested on: Neutrophil (Homo sapiens)
Assay: Antiinflammatory activity in human neutrophils assessed as inhibition of LPS-induced intracellular TNFalpha expression

| SMILES | Activity |
| --- | --- |
| CCCC(=O)O[C@H]1[C@H](OC(=O)CCC)[C@H](OC(=O)CCC)[C@@H](OC)[C@H](OC(=O)CCC)[C@H]1OC(=O)CCC | Active |
| CO[C@H]1C(=O)[C@H]2OC(C)(C)O[C@H]2[C@@H]2OC(C)(C)O[C@@H]21 | Active |
| CO[C@@H]1[C@@H](OC(=O)c2ccccc2)[C@@H](OC(=O)c2ccccc2)[C@H](OC(=O)c2ccccc2)[C@H](OC(=O)c2ccccc2)[C@H]1OC(=O)c1ccccc1 | Active |
